# Laboratory results reported in ChEMBL document CHEMBL5724801, “EUbOPEN Chemogenomics Library - Multiplex” (2024).
# “And” between values parts separate entries of the source, which are not always exact repeats. Identical values can stand only once.
# Tested on: U2OS
# Experiment: Multiplex assay against U2OS
# Assay type: toxicity, cell-based
# Settings: human
# Outline: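 Cells were classed with CellPathfinder machine-learning gating, first as Hoechst high-intensity objects or normal cells, then (normal cells) as healthy, pyknosed or fragmented nuclei, and finally (pyknosed cells) as mitotic or apoptotic. Staining of live cells at seeding used Hoechst33342, BioTracker Green Microtubule Cytoskeleton Dye, MitoTracker Red and Annexin V Alexa Fluor 680, with imaging on a CQ1 microscope at 37°C and 5% CO2 after compound addition. Tubulin, mitochondrial-mass and membrane-permeability phenotypes are per cents of healthy-nucleus cells.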
# [1] = 12 h, 1 µM, compound concentration 1 uM
# [2] = 12 h, 10 µM, compound concentration 10 uM
# [3] = 24 h, 1 µM, compound concentration 1 uM
# [4] = 24 h, 10 µM, compound concentration 10 uM
# [5] = 48 h, 1 µM, compound concentration 1 uM
# [6] = 48 h, 10 µM, compound concentration 10 uM
smiles,measurement,setting,value
COc1cccc2c1c(NS(=O)(=O)c1ccc(Cl)s1)nn2Cc1cccc(CNC(=O)C(C)(C)O)c1,Population Apoptotic (%),[1],86% and 81%
same,Population Fragmented Nuclei (%),[1],23% and 29%
same,Population Healthy Nuclei (%),[1],67% and 64%
same,Population Hoechst High Intensity Objects (%),[1],3% and 6%
same,Population Membrane Permeable-Phenotype (%),[1],4% and 7%
same,Population Mitochondria Different-Phenotype (%),[1],1% and 3%
same,Population Mitotic Cells (%),[1],13% and 18%
same,Population Normal (%),[1],96% and 93%
same,Population Pyknosed Nuclei (%),[1],9% and 5%
same,Population Tubulin-Different-Phenotype (%),[1],1% and 6%
same,Total Cell Count,[1],261 and 201
same,Population Apoptotic (%),[2],76% and 83%
same,Population Fragmented Nuclei (%),[2],26% and 25%
same,Population Healthy Nuclei (%),[2],65% and 70%
same,Population Hoechst High Intensity Objects (%),[2],1% and 5%
same,Population Membrane Permeable-Phenotype (%),[2],6% and 8%
same,Population Mitochondria Different-Phenotype (%),[2],2% and 3%
same,Population Mitotic Cells (%),[2],23% and 16%
same,Population Normal (%),[2],98% and 94%
same,Population Pyknosed Nuclei (%),[2],8% and 4%
same,Population Tubulin-Different-Phenotype (%),[2],4% and 2%
same,Total Cell Count,[2],264 and 140
same,Population Apoptotic (%),[3],96% and 90%
same,Population Fragmented Nuclei (%),[3],20% and 28%
same,Population Healthy Nuclei (%),[3],70% and 66%
same,Population Hoechst High Intensity Objects (%),[3],1% and 5%
same,Population Membrane Permeable-Phenotype (%),[3],5% and 8%
same,Population Mitochondria Different-Phenotype (%),[3],1% and 3%
same,Population Mitotic Cells (%),[3],3% and 9%
same,Population Normal (%),[3],98% and 94%
same,Population Pyknosed Nuclei (%),[3],8% and 4%
same,Population Tubulin-Different-Phenotype (%),[3],3% and 6%
same,Total Cell Count,[3],307 and 242
same,Population Apoptotic (%),[4],90% and 88%
same,Population Fragmented Nuclei (%),[4],25%
same,Population Healthy Nuclei (%),[4],64% and 68%
same,Population Hoechst High Intensity Objects (%),[4],1% and 5%
same,Population Membrane Permeable-Phenotype (%),[4],5% and 8%
same,Population Mitochondria Different-Phenotype (%),[4],3% and 4%
same,Population Mitotic Cells (%),[4],10% and 11%
same,Population Normal (%),[4],98% and 94%
same,Population Pyknosed Nuclei (%),[4],10% and 5%
same,Population Tubulin-Different-Phenotype (%),[4],2%
same,Total Cell Count,[4],304 and 167
same,Population Apoptotic (%),[5],95% and 74%
same,Population Fragmented Nuclei (%),[5],14% and 22%
same,Population Healthy Nuclei (%),[5],76% and 68%
same,Population Hoechst High Intensity Objects (%),[5],1% and 7%
same,Population Membrane Permeable-Phenotype (%),[5],4% and 5%
same,Population Mitochondria Different-Phenotype (%),[5],1% and 4%
same,Population Normal (%),[5],98% and 92%
same,Population Pyknosed Nuclei (%),[5],9%
same,Population Tubulin-Different-Phenotype (%),[5],2% and 5%
same,Total Cell Count,[5],463 and 314
same,Population Apoptotic (%),[6],93% and 100%
same,Population Fragmented Nuclei (%),[6],20% and 22%
same,Population Healthy Nuclei (%),[6],71%
same,Population Hoechst High Intensity Objects (%),[6],2% and 3%
same,Population Membrane Permeable-Phenotype (%),[6],5%
same,Population Mitochondria Different-Phenotype (%),[6],2% and 3%
same,Population Mitotic Cells (%),[6],6% and 0%
same,Population Normal (%),[6],97% and 96%
same,Population Pyknosed Nuclei (%),[6],8% and 5%
same,Population Tubulin-Different-Phenotype (%),[6],3%
same,Total Cell Count,[6],413 and 235
